We go through 97 compounds from ChEMBL document CHEMBL4513216, “Probing the Open Global Health Chemical Diversity Library for Multistage-Active Starting Points for Next-Generation Antimalarials” (ACS Infect Dis, 2020).

The data set is described as follows: Toxicity liver stage against HepG2, at 10uM. It counts as cell-based. Also noted: test concentration 10 uM, cell line HepG2-A16-CD81EGFP. The following applies: human, HepG2-A16-CD81EGFP cells; read-out: INHIBITION
The essentials:
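Uninfected HepG2-A16-CD81EGFP cells, 3 × 10^3 per well, 1536-well, plated on prespotted compound at 10 μM final, parasite-free screening media added to match infected plates; puromycin 10 μM positive, DMSO 0.5% negative; run in parallel with 48 h PbLuc assay at 37 °C, 5% CO2; viability by CellTiter-Glo luminescence, normalized to controls.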
Turning to `Cc1ccccc1C1(CNC(=O)c2ccc(S(C)(=O)=O)cc2)CC1`, the cytotoxicity at 10 µM is -7.16%.

Regarding `CCCc1nc(CNc2ccc(F)c(F)c2)no1`, the cytotoxicity at 10 µM worked out at 8.93%.

As for `c1ccc(C[C@H]2CN(Cc3nccs3)CC[C@@H]2OCC2CC2)cc1`, the cytotoxicity at 10 µM was -62.3%.

For the compound `O=C(C1CCCCC1)N1CCCC2(CCN(c3cnccn3)CC2)C1`, the cytotoxicity at 10 µM is 6.59%.

Consider `Cc1nc(CN2CCCN(C(=O)CCc3ccco3)CC2)cs1`, for which the cytotoxicity at 10 µM came to 0.386%.

Take `CC(C)NC(=O)C(C)NC(=O)N1CCN(c2ccc(Cl)cc2)CC1` (configuration not stated): the cytotoxicity at 10 µM was -3.6%.

For the compound `Cc1nnc(N2C[C@@H](Oc3ccccn3)[C@H]3OCCC[C@H]32)s1`, the cytotoxicity at 10 µM was -5%.

As to `O=S(=O)(N1CCCC1)N1CCCCC1CCc1ccccc1` (configuration not stated), the cytotoxicity at 10 µM was -5.65%.

In the case of `O=C(Nc1ncc[nH]1)c1cc(-c2cccnc2)n[nH]1`, the cytotoxicity at 10 µM is 5.69%.

Regarding `CCOc1cccc(C(=O)N2C[C@@H]3CC[C@H]2CN(C(=O)C2CCC2)C3)c1`, the cytotoxicity at 10 µM worked out at 5.73%.

For the compound `CCc1nnsc1-c1nc(C(C)C)nn1-c1ccc2c(c1)OCO2`, the cytotoxicity at 10 µM was -9.69%.

As to `COCCN1CCC2(CCC1=O)CN(C1CCOCC1)CCN2C` (configuration not stated), the cytotoxicity at 10 µM is 0.0227%.

As for `CCc1ncnc(N2CCOCC2CCO)c1F` (configuration not stated), the cytotoxicity at 10 µM is -2.56%.

On to `O=C(O)[C@]12CN(CC3CCC3)C[C@H]1CN(c1cnccn1)C2`, for which the cytotoxicity at 10 µM amounted to 8.16%.

As for `Cc1nc(C2CCCN(C(=O)c3cccc(S(C)(=O)=O)c3)C2)no1` (configuration not stated), the cytotoxicity at 10 µM is -2.33%.

For the compound `CC(C)c1nc2n(n1)CC(NCc1nnnn1C1CC1)CC2` (configuration not stated), the cytotoxicity at 10 µM is -1.4%.

On to `Cc1ccc(CN2CCN(Cc3nccn3C)[C@H]3CS(=O)(=O)C[C@H]32)o1`, for which the cytotoxicity at 10 µM was -3.65%.

Turning to `CC(C)c1cc(NCC2(N(C)C)CCCC2)ncn1`, the cytotoxicity at 10 µM amounted to 4.22%.

Regarding `Cc1ccc(OCCC(=O)N(C)CCC#N)cc1C`, the cytotoxicity at 10 µM came to 6.5%.

As for `COc1ccc(N)c(N2CCN(C(C)=O)CC2)n1`, the cytotoxicity at 10 µM is -6.22%.

On to `CCOCCCNc1ncc(-c2onc(C)c2C)c(-c2ccco2)n1`, for which the cytotoxicity at 10 µM was 10.2%.

Take `COc1cc(Cc2nc3c([nH]2)CC(C)(C)CNC3=O)cc(OC)c1`: the cytotoxicity at 10 µM is -6.27%.

With `Cn1cc(C2COC3(CCN(C(=O)Cn4cccn4)CC3)C2)cn1` (configuration not stated), the cytotoxicity at 10 µM is 2.7%.

`CC(C)NC(=O)c1ccc2nnc(C3CCN(S(C)(=O)=O)C3)n2c1` (configuration not stated): the cytotoxicity at 10 µM stood at 3.5%.

For the compound `c1ccc(Cc2noc(-c3ccc(NCC4CCCCO4)nc3)n2)cc1` (configuration not stated), the cytotoxicity at 10 µM was found to be 3%.

As for `O=C(NCCCNc1ccc(C(F)(F)F)cn1)c1ccc(F)cc1Br`, the cytotoxicity at 10 µM is 13.1%.

As for `O=C(C1CC(=O)N(C2CC2)C1)N1CCN(CCn2cccc2)CC1` (configuration not stated), the cytotoxicity at 10 µM was -12%.

On to `CSc1ncc(C(=O)N2C[C@@H](NC(C)=O)[C@H](c3ccc(C)cc3)C2)cn1`, for which the cytotoxicity at 10 µM is -0.645%.

In the case of `Cc1nc(CN2CCCC(CCc3ccccc3C(F)(F)F)C2)no1` (configuration not stated), the cytotoxicity at 10 µM turned out to be 2.79%.

In the case of `COCC1c2nnn(CC3CC3)c2CCN1C(=O)c1cccc(F)c1` (configuration not stated), the cytotoxicity at 10 µM was -8.31%.

Turning to `Cn1c(CN2CC[C@](C)(O)C(C)(C)C2)cc2ccccc21`, the cytotoxicity at 10 µM is -3.6%.

On to `Cc1cnn(CC2CN(c3ncnc4ccccc34)CCO2)c1` (configuration not stated), for which the cytotoxicity at 10 µM stood at 6.57%.

For `Cc1nc(C)n(CC(C)C(=O)N2CCC(N3CCC(O)CC3)CC2)n1` (configuration not stated), the cytotoxicity at 10 µM is 1.43%.

With `Cn1cc(C(=O)N2CCCC2c2[nH]ncc2C(N)=O)cn1` (configuration not stated), the cytotoxicity at 10 µM is -7.05%.

With `Cc1ccc(Cl)cc1N1CCN(CC(=O)NC(C)c2ccco2)CC1` (configuration not stated), the cytotoxicity at 10 µM was 5.89%.

In the case of `c1coc(CN2C[C@H](OCC3CCOCC3)[C@H]3COC[C@H]32)c1`, the cytotoxicity at 10 µM turned out to be 0.127%.

On to `c1ccc(OCC2CC2)c(CNC2CCc3ncnn3C2)c1` (configuration not stated), for which the cytotoxicity at 10 µM is -6.72%.

Consider `CN(Cc1ccc(Cl)s1)C(=O)Nc1ccc(N(C)C)nc1`, for which the cytotoxicity at 10 µM was -1.73%.

In the case of `CNc1cc(N2CCCC2CNCc2c[nH]nc2C(C)(C)C)ncn1` (configuration not stated), the cytotoxicity at 10 µM was 7.91%.

Turning to `CCc1cc(CN(C)C(=O)c2cnon2)on1`, the cytotoxicity at 10 µM is 9.83%.

For `COc1ccc(CSc2nnc(N)n2C2CC2)cc1F`, the cytotoxicity at 10 µM came out at 5.11%.

Regarding `Cn1c(=O)oc2cc(Nc3nccnc3C#N)ccc21`, the cytotoxicity at 10 µM came out at 2.14%.

As to `Cc1cc(C2CCCN2Cc2cc(=O)n(C)c(=O)n2C)on1` (configuration not stated), the cytotoxicity at 10 µM was -4.72%.

`COc1ccc2cc(C3CN(C(=O)N(C)C)CCO3)ccc2c1` (configuration not stated): the cytotoxicity at 10 µM is 4.26%.

Take `Cn1nccc1CN1CCOC(c2cccc(Nc3ccccn3)n2)C1` (configuration not stated): the cytotoxicity at 10 µM worked out at 23.9%.

As to `COc1ccc2c(c1)CC(C1CCOCC1)N(C(=O)c1cnccn1)C2` (configuration not stated), the cytotoxicity at 10 µM came to 5.21%.

With `CCCn1c(N2CCCC2)nc2c(C)nn(C)c2c1=O`, the cytotoxicity at 10 µM came out at 2.33%.

On to `O=C(CSCC1CC1)N1CCCN(Cc2ccc(F)cc2)CC1`, for which the cytotoxicity at 10 µM was determined as 3.54%.

With `Cc1cccc(CN2CCN3C[C@H](Oc4cncnc4)C[C@H]3C2)n1`, the cytotoxicity at 10 µM is -91.9%.

As for `Cc1nc(CN2CCCC(c3nc(C)n4c(C)c(C)sc34)C2)co1` (configuration not stated), the cytotoxicity at 10 µM is -21.7%.

Take `O=C1CC2(CCN(CC3CCOC3)CC2)c2ccccc2N1CC1CC1` (configuration not stated): the cytotoxicity at 10 µM was -9.61%.

In the case of `O=C(CC1CCCC1)NCCS(=O)(=O)N1CCN(c2ccccn2)CC1`, the cytotoxicity at 10 µM was found to be 0.766%.

On to `CCN(CC(F)(F)F)C(=O)C1CCCN(Cc2nc(C)c(C)o2)C1` (configuration not stated), for which the cytotoxicity at 10 µM is -4.05%.

As for `CC(Cn1cccn1)NC(=O)NCCCN1CCc2ccccc21` (configuration not stated), the cytotoxicity at 10 µM was -0.449%.

On to `FC1(F)CCNCC12CCN(c1ncccn1)C2` (configuration not stated), for which the cytotoxicity at 10 µM worked out at 6.65%.

As for `CC(C)CC(NC(=O)c1cccs1)c1nc2cccnc2n1C` (configuration not stated), the cytotoxicity at 10 µM amounted to 7.27%.

Consider `CS(=O)(=O)N1CC2(CCN(CC3CCCCC3)CC2)Cc2ccccc21`, for which the cytotoxicity at 10 µM turned out to be 6.25%.

Take `COCCNC(=O)NCCCOC1CCCc2ccccc21` (configuration not stated): the cytotoxicity at 10 µM came out at 11.7%.

As to `O=C(Cc1ccco1)N1C[C@H]2CCC[C@@]2(COCC2CC2)C1`, the cytotoxicity at 10 µM was -108%.

In the case of `CO[C@H]1COCCN(C(=O)c2ccc(C#N)cc2)C1`, the cytotoxicity at 10 µM was 4.94%.

As for `NC(=O)CN1CCC(c2csc(Nc3cnccn3)n2)CC1`, the cytotoxicity at 10 µM was -2.19%.

In the case of `O=C(C1CCOC1)N1CCc2ncnc(NC3CCC3)c2CC1` (configuration not stated), the cytotoxicity at 10 µM was -151%.

For the compound `Cc1ccc(C(=O)Nc2nnc(C(C)C)s2)c(-n2cnnn2)c1C`, the cytotoxicity at 10 µM is -0.649%.

In the case of `CCC(CNC(=O)c1ccccc1OC)N1CCc2ccccc2C1` (configuration not stated), the cytotoxicity at 10 µM is 12%.

`CC(C)[C@@H]1CN(C(=O)NCc2ccco2)C[C@H]1N(C)C`: the cytotoxicity at 10 µM amounted to 12.7%.

As for `CCN(Cc1c(C)nn(CC)c1C)S(=O)(=O)c1cnn(C)c1`, the cytotoxicity at 10 µM amounted to 4.98%.

For `O=C(NCC(O)c1ccccc1C(F)(F)F)c1cccnc1` (configuration not stated), the cytotoxicity at 10 µM was -2.9%.

`COc1c(CNCc2ccnc(N3CCOCC3)c2)c(C)nn1C`: the cytotoxicity at 10 µM is -1.82%.

Take `CSCC(=O)N1CCN(CC(O)C(C)(C)C)CC1` (configuration not stated): the cytotoxicity at 10 µM is -5.66%.

On to `Cn1cc(C#N)cc1C(=O)N1CCC2(CCCN(CC3CCC3)C2=O)C1` (configuration not stated), for which the cytotoxicity at 10 µM was -4.3%.

As for `CCC(=O)N1CCC2(CC1)COCCN2Cc1ccc(F)cc1`, the cytotoxicity at 10 µM is -76.5%.

In the case of `Cc1n[nH]c(C)c1CCN(C)C(=O)C(c1cccnc1)N1CCOCC1` (configuration not stated), the cytotoxicity at 10 µM is -0.593%.

As to `CNS(=O)(=O)CCCn1nnc(-c2ccc(F)c(C)c2)n1`, the cytotoxicity at 10 µM was -1.52%.

Turning to `CCCn1cc(CNCC(c2ccc(C)s2)N2CCOCC2)cn1` (configuration not stated), the cytotoxicity at 10 µM was -0.248%.

Consider `Cc1ccc(C(NC(=O)CN2CCc3c(ncn3C)C2)C2CC2)cc1` (configuration not stated), for which the cytotoxicity at 10 µM was -2.43%.

Regarding `CCOCCOc1ccccc1C(=O)N1C[C@H](C2CC2)[C@@H](N)C1`, the cytotoxicity at 10 µM was -0.332%.

Turning to `COCCn1cncc1Cn1ncc2ccccc2c1=O`, the cytotoxicity at 10 µM came to 1.77%.

For `COCCN1CCCN(C(=O)NC(C)Cn2cccn2)CC1` (configuration not stated), the cytotoxicity at 10 µM was -9.39%.

In the case of `Cc1cc(CN2CCCC2Cn2cncn2)no1` (configuration not stated), the cytotoxicity at 10 µM is -10%.

Turning to `CN(C)S(=O)(=O)N1CCC(Oc2ccccn2)CC1`, the cytotoxicity at 10 µM amounted to 13.6%.

Turning to `O=C(O)c1cc(S(=O)(=O)Nc2cccc3c2OCCO3)c(Cl)cc1F`, the cytotoxicity at 10 µM is -7.08%.

Consider `CCn1nc(CNC(C)(C)CO)c(-c2ccccc2)n1`, for which the cytotoxicity at 10 µM is 8.96%.

With `COc1ccc(C(C)(C)C(=O)NCc2n[nH]c(=O)[nH]2)cc1`, the cytotoxicity at 10 µM came out at 1.07%.

In the case of `Cc1cnc(-c2nc(C3CCCN(Cc4cccs4)C3)no2)cn1` (configuration not stated), the cytotoxicity at 10 µM worked out at 1.33%.

For the compound `CC1CCN(C)c2ccccc2N1C(=O)c1ccc(=O)n(C)c1` (configuration not stated), the cytotoxicity at 10 µM was -0.117%.

Regarding `CC[C@@]1(O)CCN(C(=O)c2ccoc2)C[C@H]1O`, the cytotoxicity at 10 µM turned out to be 4.63%.

Regarding `COc1ccccc1CNc1ncnc2c1NC(=O)CN2`, the cytotoxicity at 10 µM was determined as 11.3%.

In the case of `CC(C)(NCCCOc1ccc(C#N)cc1)c1nccs1`, the cytotoxicity at 10 µM is -0.476%.

As for `O=C(N[C@@H]1CN[C@@H]2CCCO[C@@H]21)c1cscn1`, the cytotoxicity at 10 µM was -8.69%.

For the compound `Cc1cccc(CN(Cc2cccnc2)C2CC(C)(C)NC(C)(C)C2)n1`, the cytotoxicity at 10 µM was -5.11%.

For `CN1CCN(C2CCOCC2)CC12CCC(=O)N(CC1CC1)CC2` (configuration not stated), the cytotoxicity at 10 µM is -1.93%.

With `NC(=O)c1ccc(S(=O)(=O)NCCc2ccccn2)cc1`, the cytotoxicity at 10 µM is -16%.

Regarding `COCC(=O)N1CCC(O)(CN2CCN(c3ccccc3)CC2)C1` (configuration not stated), the cytotoxicity at 10 µM is -2.38%.

`Cc1cc(C)cc(OCCNC(=O)C(C)Sc2nncn2C)c1` (configuration not stated): the cytotoxicity at 10 µM was -46.3%.

Regarding `c1ccc(CN2CCCC(CNc3ncnc4c3CCNCC4)C2)cc1` (configuration not stated), the cytotoxicity at 10 µM was -9.89%.

In the case of `CNC(=O)N1CCc2nc(C(=O)NCc3cccc(OC)c3)sc2CC1`, the cytotoxicity at 10 µM is -84.2%.

Turning to `Cc1ccc(-c2nnc(CN3CCOC(Cn4cccn4)C3)o2)cc1` (configuration not stated), the cytotoxicity at 10 µM was -8.06%.
